# Source: PubChem BioAssay
# The source made the active and inactive calls.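 The calls were made as follows, unless noted: active = inhibition at or above 50% at 10 µM; inactive = inhibition below 50%.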
# How the values were obtained:
# [1] = inhibitors of TNFa-induced NFkB p65 translocation, primary screen, imaging, HUVEC, MLSMR starter and 10KST1 sets (AID 438;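 active = inhibition above 20% together with a positive visual image hit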;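 also: compound added about 3h40 before a 20 min TNFalpha stimulation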;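 as to inhibition: signal is the nuclear over cytoplasmic p65 intensity ratio per well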); conditions: HUVEC TNFa-induced p65 nuclear translocation; cell count: measured here: nuclei count (cytotoxicity indicator), at 2.08 µM; inhibition: at 2 µM, stronger effect = higher value, 0% TNFa-plus-vehicle, 100% no-TNFa wells
# [2] = inhibitors of mutant huntingtin aggregation, primary screen, imaging, exon1htt(103Q)mCFP cells, high-content imaging (AID 483;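 active = visual image review flags a hit and inhibition of aggregation exceeds 20%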;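 also: compound exposure lasted 3 days before fixation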;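 as to nuclei count: percent of the per-plate median nuclei count of sample wells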); conditions: exon1htt(103Q)mCFP cell line, aggregate imaging, at 2 µM; inhibition of aggregation: stronger effect = higher value; nuclei count: measured here: cell count, toxicity
# [3] = inhibitors of E-selectin induction by TNFa, primary screen, imaging, HUVEC, immunofluorescence, MLSMR starter and 10KST1 sets (AID 487;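 active = visually confirmed hit in the image check and inhibition above 20%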;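 as to inhibition: signal is fraction of cell area covered by stained E-selectin grains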;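 as to nuclei count: 100% = median nuclei count of all wells on the same plate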); conditions: HUVEC TNFalpha-induced E-selectin immunofluorescence imaging, at 2 µM; inhibition: stronger effect = higher value; nuclei count: measured here: cell number, toxicity
# [4] = biological target: Voltage-gated potassium channel subunit beta-2 (Rattus norvegicus) (UniProt P62483); experiment: KvBeta enzyme negative modulators, primary screen, biochemical, NADPH fluorescence (AID 622;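 active = fluorescence slope higher than the sample average by over 3 SD, cut at about -0.22 in these data, passing the limit was not always enough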;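 also: slope of raw intensity against log time taken from 70 to 1610 s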); conditions: recombinant KvBeta, 4-cyanobenzaldehyde reduction, at 10 µM, stronger effect = higher value
# Sequence of Voltage-gated potassium channel subunit beta-2 (Rattus norvegicus) (P62483 whole entry, looked up): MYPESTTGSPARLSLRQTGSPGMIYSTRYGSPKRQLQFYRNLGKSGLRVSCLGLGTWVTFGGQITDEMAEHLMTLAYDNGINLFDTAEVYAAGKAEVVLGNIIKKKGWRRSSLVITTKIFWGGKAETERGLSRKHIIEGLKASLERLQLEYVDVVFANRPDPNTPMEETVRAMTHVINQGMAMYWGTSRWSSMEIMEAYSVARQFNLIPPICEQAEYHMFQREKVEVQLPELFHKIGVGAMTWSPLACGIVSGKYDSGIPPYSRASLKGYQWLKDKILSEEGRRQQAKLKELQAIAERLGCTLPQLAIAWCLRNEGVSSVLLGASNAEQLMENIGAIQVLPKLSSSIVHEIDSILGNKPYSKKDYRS
# [5] = biological target: Voltage-gated potassium channel subunit beta-2 (Rattus norvegicus) (UniProt P62483); experiment: KvBeta positive modulators, primary screen, biochemical, NADPH fluorescence (AID 623;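 active = NADPH fluorescence slope more negative than the mean of all samples by about 3 SD, 99.7% confidence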;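 also: fluorescence intensity change per second fitted from 20 to 320 s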); conditions: Recombinant KvBeta, NADPH fluorescence decrease slope, 10 min; at 10 µM; stronger effect = lower value
# [6] = biological target: Alpha-2C adrenergic receptor (Homo sapiens) (UniProt P18825); experiment: modulators of alpha2C/GIRK thallium flux, primary screen, cell-based, HEK293 alpha2C/GIRK1/2 (AID 624;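 active = fluorescence slope after compound addition differing from the mean of all screened samples at 99.7% confidence, in either direction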;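 also: slope of fluorescence ratio to pre-addition baseline per second over 15 to 24 s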); conditions: thallium flux BTC fluorescence, at 10 µM, actives lie on both sides
# Sequence of Alpha-2C adrenergic receptor (Homo sapiens) (P18825 whole entry, looked up): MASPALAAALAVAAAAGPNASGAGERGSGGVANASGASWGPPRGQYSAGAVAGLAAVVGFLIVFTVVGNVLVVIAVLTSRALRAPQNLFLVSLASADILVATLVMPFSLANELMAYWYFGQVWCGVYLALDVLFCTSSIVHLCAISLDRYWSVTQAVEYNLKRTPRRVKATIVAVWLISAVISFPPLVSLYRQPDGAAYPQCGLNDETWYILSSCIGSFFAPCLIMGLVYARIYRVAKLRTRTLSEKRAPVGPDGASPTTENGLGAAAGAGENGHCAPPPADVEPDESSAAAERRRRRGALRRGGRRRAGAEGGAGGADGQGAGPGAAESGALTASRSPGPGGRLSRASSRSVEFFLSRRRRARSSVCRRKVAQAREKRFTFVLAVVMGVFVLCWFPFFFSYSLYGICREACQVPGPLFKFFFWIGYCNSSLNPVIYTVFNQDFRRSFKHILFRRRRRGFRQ
# [7] = inhibitors of larval lipid processing in zebrafish, primary screen, whole organism, PED6 fluorescence, gall bladder and intestine (AID 686;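 active = a full or partial loss of lipid-probe fluorescence in the fish gall bladder, intestine or both, judged by eye; inactive = no fluorescence loss, or compound toxic to the fish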;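 also: larvae 5 to 7 days old with five fish per well; signal comes from phospholipase A2 cleavage of quenched PED6 carried via bile; overnight exposure to compound and PED6 before scoring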); conditions: Zebrafish larvae PED6 lipid processing, fluorescence scoring; screened at 20 µM (by protocol)
# How it was run: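 System: live zebrafish larvae aged 5-7 days, whole organism; measure: graded gall bladder and intestinal fluorescence inhibition per well; incubation: overnight exposure; reagent: ingested quenched lipid PED6 at 100 nM; signal: By-eye fluorescence microscopy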
# [8] = inhibitors of Sendai virus-induced IRF3 signaling, primary screen, TLR/RLR signaling modifier project, cell-based, Sendai virus stimulus, luciferase, 10K MLSCN set (AID 602276); conditions: HEK293 RL24 IRF3 luciferase reporter, at 10 µM, stronger effect = higher value;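 also: firefly luciferase from ISG56 promoter only with Renilla not read in this screen; 0% = Sendai virus plus DMSO and 100% = medium plus DMSO without virus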
# [9] = inhibitors of poly I:C-induced TLR3 signaling, primary screen, cell-based, poly I:C stimulus, luciferase, 10K MLSCN set (AID 602277;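 active = inhibition of the reporter signal at or above 50%; inactive = inhibition below 50%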); conditions: HEK293-TLR3 RL24 IRF3 luciferase reporter, at 10 µM, stronger effect = higher value
Structure (SMILES),cell count [1],inhibition [1],inhibition of aggregation [2],nuclei count [2],inhibition [3],nuclei count [3],fluorescence slope [4],NADPH fluorescence slope [5],slope [6],outcome [7],inhibition [8],inhibition [9]
Cc1cc(=O)c2n(Cc3ccccc3Cl)nc[n+]2[nH]1,800,6% (inactive),3% (inactive),97.2%,-111% (inactive),120%,-0.397 (inactive),-5.7e-05 (inactive),0.00447 (inactive),inactive,5.55% (inactive),8.5% (inactive)
O=C(CCCSc1nc2ccccc2s1)NC1=NCCS1,333,-7.4% (inactive),10.8% (inactive),102%,-3.2% (inactive),102%,-0.409 (inactive),-1.5e-05 (inactive),0.00541 (inactive),inactive,36% (inactive),60.9% (active)
C=CCN(CC=C)C(=O)Nc1cc(Cl)ccc1OC,373,0.5% (inactive),-7.2% (inactive),103%,-87.7% (inactive),111%,-0.402 (inactive),-3.2e-05 (inactive),0.0044 (inactive),inactive,4.56% (inactive),-3.97% (inactive)
CCOC(=O)/C=C1\SCC(=O)N1Cc1nnc(-c2ccccc2Br)o1,505,0.5% (inactive),-7.7% (inactive),98.7%,-51.5% (inactive),123%,-0.452 (inactive),-5.3e-05 (inactive),0.00466 (inactive),inactive,12.8% (inactive),10.1% (inactive)
CCN(CC)S(=O)(=O)c1ccc(NC(=O)c2cccc3c2C(=O)N(CCOC)C3)cc1,778,-3.6% (inactive),5.3% (inactive),93.3%,-84.2% (inactive),129%,-0.244 (inactive),-2.6e-05 (inactive),0.00636 (inactive),inactive,10.3% (inactive),26.3% (inactive)
COc1cccc(C2C(C(=O)c3cccs3)=C(O)C(=O)N2CCCn2ccnc2)c1OC (stereo not given),406,-2% (inactive),12.6% (inactive),96.7%,-168% (inactive),106%,-0.341 (inactive),-6.6e-05 (inactive),0.0053 (inactive),inactive,8.13% (inactive),7.94% (inactive)
COc1cccc2c(=O)cc(C)n(CC(=O)Nc3ccc(C)c(C)c3)c12,456,9.4% (inactive),-8.4% (inactive),50.1%,46.9% (inactive),85.2%,-0.364 (inactive),-4.9e-05 (inactive),0.00483 (inactive),inactive,0.857% (inactive),-0.697% (inactive)
C=C(C)Cn1c(CCCNC(=O)C(C)(C)C)nc2ccccc21,770,-19.6% (inactive),-0.5% (inactive),106%,14% (inactive),110%,-0.397 (inactive),-3.4e-05 (inactive),0.00533 (inactive),inactive,6.04% (inactive),98.2% (active)
CCc1nnc(NC(=O)CSc2nnc3ncccn23)s1,341,-5.8% (inactive),-25.9% (inactive),132%,-34.8% (inactive),102%,-0.437 (inactive),-9.3e-05 (inactive),0.00648 (inactive),inactive,18.7% (inactive),25.6% (inactive)
O=C(CN(Cc1ccc(F)cc1)C(=O)c1ccco1)NCc1ccc(F)cc1,357,6.8% (inactive),7% (inactive),90.9%,-382% (inactive),130%,-0.359 (inactive),-3.4e-05 (inactive),0.00584 (inactive),inactive,14.4% (inactive),21.2% (inactive)
